# MEKK3 PB1 HTS: MEKK3-MEK5 PB1 interaction, increase or decrease | bead-based flow cytometry, Alexa488-MEK5 binding to MEKK3; actives lie on both sides; 0 = blocked by unlabeled MEK5, 100 = vehicle | AID 1529 | binding response (% of control), % at 10 µM | Q99759 | 1.4% of 290,000 active;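 active = binding response more than 3 SD above or below the average of its plate-row segment, actives on both sides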;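 note: Alexa488 bead fluorescence after subtracting the streptavidin-only scavenger bead signal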
# MEKK2 mut-MEK5: signal of MEK5 binding to mutant human MEKK2 PB1 domain; bead flow cytometry, Alexa488-MEK5 binding to MEKK2 mutant; percent response, % at 10 µM; 0.35% of 290,000 active; in the data active = percent response above about 24%, passing the limit was not always enough
# MEKK2 WT-MEK5: raises or lowers MEK5 binding to wildtype human MEKK2 PB1 domain. Q9Y2U5. bead flow cytometry, Alexa488-MEK5 binding to MEKK2 WT; actives lie on both sides. 1.1% of 290,000 active. AID 1531. binding response (% of control), % at 10 µM; in the data active = binding response below about 67% or above about 130%
# UCH37 DUB inh: inhibitors of human deubiquitinating enzyme UCH37. Q9Y5K5. purified proteasome/UCH37, Ub-AMC cleavage fluorescence. inhibition, % (concentration not given with the values). 0.33% of 330,000 active;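 active = mean inhibition over replicate wells above about 20%, limit read from the data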
# Target sequence (Q9Y5K5 whole entry, looked up): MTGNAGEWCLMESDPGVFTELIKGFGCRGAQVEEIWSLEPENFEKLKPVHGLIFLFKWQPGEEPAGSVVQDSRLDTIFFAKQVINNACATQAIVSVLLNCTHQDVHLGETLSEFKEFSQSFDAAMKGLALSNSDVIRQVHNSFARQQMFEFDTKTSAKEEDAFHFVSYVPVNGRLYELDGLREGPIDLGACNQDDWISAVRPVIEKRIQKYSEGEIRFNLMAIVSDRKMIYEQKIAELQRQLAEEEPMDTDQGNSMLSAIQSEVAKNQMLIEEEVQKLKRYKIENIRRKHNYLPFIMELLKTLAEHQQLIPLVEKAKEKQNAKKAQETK
#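 assay system = human UCH37 enzyme supplied as purified proteasome complex | amount = proteasome at 0.15 nM in the dispensed enzyme solution | schedule = 30 min compound-proteasome preincubation then 25 min substrate reaction, room temperature | measured by = fluorescence, ex 355 nm, em 460 nm | benchmarks = no-proteasome wells (full inhibition) and compound-free wells (no inhibition)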
# UBC13 inh: inhibitors of human UBC13 polyubiquitin chain formation; TR-FRET; 0.47% of 330,000 active; P61088; AID 485273; inhibition, % at 20 µM; in the data active = inhibition above about 45%, passing the limit was not always enough
# Target sequence (P61088 whole entry, looked up): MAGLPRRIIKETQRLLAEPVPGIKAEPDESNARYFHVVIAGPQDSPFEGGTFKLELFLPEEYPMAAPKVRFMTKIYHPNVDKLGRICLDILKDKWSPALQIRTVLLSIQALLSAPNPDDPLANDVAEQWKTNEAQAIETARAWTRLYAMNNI
# Apaf1 inhib: blocks human Apaf-1 apoptosome activity. reconstituted apoptosome caspase-3 activity, DEVD-Rh110 fluorescence. 0.71% of 330,000 active. O14727. inhibition, % at 20 µM; active = inhibition of at least 40% at 20 µM
#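 Assay system: Apoptosome proteins | Medium: pH 7.5 Hepes buffer with CHAPS, BSA, DTT | Also added: Cytochrome c and DEVD-Rh110 substrate | Times: 30 min plus 50 min, RT | Detection: Rhodamine 110 fluorescence at Ex 480/Em 540 nm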
# Apaf-1 inh conf2: confirmation of Apaf-1 inhibitors; shares compounds with Apaf1 inhib; AID 504614; 25% of 1,800 active; inhibition, % at 20 µM; reconstituted apoptosome, caspase-3 DEVD-Rh110 fluorescence;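 active = mean inhibition of at least 40% at 20 µM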
# Rh110 quench: counter-screen for Apaf-1 inhibitors: fluorescence interference. shares compounds with Apaf1 inhib. Rh110 fluorescence interference, quenched caspase reaction. activation (fluorescence interference), % at 20 µM. 1,800 tested, under 10 active;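 active = signal rise of 40% or more at 20 µM, treated as a fluorescence artifact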
# Apaf1 inh interf: counter-screen for Apaf-1 inhibitors: fluorescence interference, dose response; fluorescence interference counterscreen, Apaf-1 assay format; shares compounds with Apaf1 inhib; IC50, µM; 460 tested, under 10 active; AID 588538; call rule not given here
# Numbers stand for hits; – = inactive; · = no result given. Hits are enriched below; roughly 3% of the tested compounds scored in any of these assays.
SMILES,MEKK3 PB1 HTS,MEKK2 mut-MEK5,MEKK2 WT-MEK5,UCH37 DUB inh,UBC13 inh,Apaf1 inhib,Apaf-1 inh conf2,Rh110 quench,others
COCc1ccc(-c2c(-c3ccsc3)oc(=O)c3cc(OC)c(OC)cc23)cc1,·,·,·,–,–,–,·,·,
Cc1ccc(/C=C2/Sc3ccc(C(=O)NCCN4CCOCC4)cc3NC2=O)cc1,–,–,–,–,–,–,·,·,
Cc1cc(NC(=O)CSc2nc3c(c(=O)n2-c2ccc(Cl)cc2)SCC3)no1,–,–,–,–,–,–,·,·,
Nc1ccc(NC(=O)NC2CCCCC2)cc1,–,–,–,–,–,–,·,·,
CSc1ccc(CN(C)C(=O)CSCC(=O)Nc2cc(C)on2)cc1,–,–,–,–,–,48,–,–,
COc1ccccc1CN1CCNC(=O)C1CC(=O)NCCC1=CCCCC1 (stereo not given),–,–,–,–,–,–,·,·,
Cc1ccc(C(=O)NNC(=O)C2CCN(S(=O)(=O)c3ccc(Cl)cc3)CC2)cc1,–,–,–,–,–,–,·,·,
Cc1ccc(NC(=S)Nc2cccc3cnccc23)cc1C,–,–,–,–,–,53.4,–,–,
O=C(O)c1ccc(N2C(=O)/C(=C/c3ccc(-c4ccc([N+](=O)[O-])cc4)o3)C=C2c2ccccc2)cc1,–,–,·,–,–,51.7,–,–,
Cc1c(C(=O)Nc2ccc(OC(F)(F)F)cc2)sc2nc3n(c(=O)c12)CCC3,–,–,–,–,–,–,·,·,
COCCCNC(=O)c1c(N)n(-c2ccccc2)c2nc3ccccc3nc12,–,–,–,–,–,84,–,–,
Cc1cc[n+](CC2OCc3ccccc3CO2)cc1,–,–,–,–,–,–,·,·,
CCOC(=O)C1CCCN(C2CC(=O)N(c3cccc(C)c3)C2=O)C1 (stereo not given),–,–,–,–,–,–,·,·,
COc1ccc(NC(=O)COc2ncnc3ccccc23)cc1S(=O)(=O)N1CCOCC1,–,–,–,–,–,–,·,·,
CNNC(=O)C(=O)NNS(=O)(=O)c1ccccc1,–,–,–,–,–,–,·,·,
CC(=O)c1cc(O)c2ccccc2c1O,–,–,–,–,–,58.0,–,–,
CN(C)c1cc(Cl)c2nonc2c1N,–,–,–,–,–,94,52,–,Apaf1 inh interf=–
Cc1coc2c1C(=O)C(=O)c1c-2ccc2c1CCCC2(C)C,–,–,–,–,–,77,59,–,Apaf1 inh interf=–
CC1OC(Nc2cccc3ccccc23)C(O)C(O)C1O (stereo not given),–,–,–,–,–,96,64,–,Apaf1 inh interf=–
O=C(Cc1cc(=O)[nH][nH]1)NN=Cc1ccccc1[N+](=O)[O-],·,·,·,–,·,·,·,·,
COc1ccc(C2CC(=O)N3CN(c4ccc(C)c(Cl)c4)CSC3=C2C#N)cc1 (stereo not given),–,–,–,–,–,47.1,–,–,
C=CCn1c(N)c(C(=O)Nc2ccccc2)c2nc3ccccc3nc21,–,–,–,–,–,67,–,–,
Cc1ccc(NC(=S)Nc2cccc3cnccc23)cc1,–,–,–,–,–,96.2,–,–,
COC(=O)c1c(N)n(-c2ccc(NC(C)=O)cc2)c2nc3ccccc3nc12,–,–,–,–,–,49,–,–,
Cc1ccccc1NC(=S)Nc1cccc2cnccc12,–,–,–,–,–,90.9,–,–,
COCCN(C(=O)c1snc(C(N)=O)c1N)C(C(=O)NC1CCCCC1)c1ccc(F)cc1 (stereo not given),–,–,–,–,–,–,·,·,
COc1ccc(CN2C(=O)c3cccnc3C2O)cc1 (stereo not given),–,–,–,–,–,–,·,·,
COc1ccc(NC(=O)c2c[nH]n3c(=O)cc(C4CCN(C(=O)OC(C)(C)C)CC4)nc23)cc1Cl,–,–,–,–,–,42,–,–,

# Screening data from PubChem BioAssay.
